From ChEMBL document CHEMBL1152649, “Synthesis, cytotoxicity and human telomerase inhibition activities of a series of 1,2-heteroannelated anthraquinones and anthra[1,2-d]imidazole-6,11-dione homologues” (2009)
Activity calls are given as the source filed them. The calls are words filed in the database; no cut-off is given here.

Tests used:
NCI-H322M = experiment: Antiproliferative activity against human NCI-H322M cells assessed as cell growth at 10 uM; type: functional; settings: read-out: Activity
In short: (§1)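 NCI 60 cell line panel, single-dose screen (10^-5 M) run by the developmental therapeutics program protocol. Results are given as growth percent of treated cells relative to untreated control cells for each line.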

OVCAR-8 = experiment: Antiproliferative activity against human OVCAR8 cells assessed as cell growth at 10 uM; type: functional; settings: read-out: Activity; in short: as §1
[1] = biological target: Telomerase reverse transcriptase (Homo sapiens) (UniProt O14746); experiment: Inhibition of telomerase in human H1299 cells up to 100 uM by TRAP assay; type: cell-based
Chain of Telomerase reverse transcriptase (Homo sapiens) (O14746 whole entry): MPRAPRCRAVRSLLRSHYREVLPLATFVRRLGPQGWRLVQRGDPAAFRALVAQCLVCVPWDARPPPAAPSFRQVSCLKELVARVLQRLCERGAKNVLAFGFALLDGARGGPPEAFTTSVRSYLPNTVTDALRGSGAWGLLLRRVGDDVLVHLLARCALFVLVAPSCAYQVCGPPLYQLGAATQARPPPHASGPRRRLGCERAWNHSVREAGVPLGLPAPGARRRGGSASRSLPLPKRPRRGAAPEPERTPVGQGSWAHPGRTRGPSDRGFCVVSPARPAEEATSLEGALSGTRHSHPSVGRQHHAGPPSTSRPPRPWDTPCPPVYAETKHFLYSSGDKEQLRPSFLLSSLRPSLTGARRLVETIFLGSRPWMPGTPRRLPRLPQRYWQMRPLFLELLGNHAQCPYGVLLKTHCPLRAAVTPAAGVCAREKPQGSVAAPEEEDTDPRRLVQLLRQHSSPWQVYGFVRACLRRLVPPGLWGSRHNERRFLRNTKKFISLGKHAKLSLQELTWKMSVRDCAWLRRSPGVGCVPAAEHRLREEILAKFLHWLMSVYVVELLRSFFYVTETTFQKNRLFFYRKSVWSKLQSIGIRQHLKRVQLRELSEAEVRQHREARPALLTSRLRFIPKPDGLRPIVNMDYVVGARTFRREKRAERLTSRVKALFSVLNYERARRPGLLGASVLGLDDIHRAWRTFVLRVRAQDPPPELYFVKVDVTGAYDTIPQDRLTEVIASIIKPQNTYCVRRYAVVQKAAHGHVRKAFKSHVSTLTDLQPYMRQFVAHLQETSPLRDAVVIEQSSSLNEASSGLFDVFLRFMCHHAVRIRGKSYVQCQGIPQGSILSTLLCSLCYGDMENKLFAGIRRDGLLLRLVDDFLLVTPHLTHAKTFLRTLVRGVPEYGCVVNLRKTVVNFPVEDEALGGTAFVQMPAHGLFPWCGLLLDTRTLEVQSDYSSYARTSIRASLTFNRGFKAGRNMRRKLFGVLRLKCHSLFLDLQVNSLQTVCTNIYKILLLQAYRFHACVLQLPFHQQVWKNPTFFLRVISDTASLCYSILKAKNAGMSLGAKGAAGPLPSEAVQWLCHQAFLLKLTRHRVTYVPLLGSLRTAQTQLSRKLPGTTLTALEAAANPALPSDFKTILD
In short: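 PCR-based telomeric repeat amplification protocol (TRAP). The telomerase source was total lysate of H1299 lung cancer cells, with protein measured against BSA standards. Controls were extract without inhibitor and RNase A-treated extract.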

U-251 = experiment: Antiproliferative activity against human U251 cells assessed as cell growth at 10 uM; type: functional; settings: read-out: Activity
In short: (§2)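 NCI 60 cell line panel, single dose (10^-5 M), run per the Developmental Therapeutics Program protocol (one dose mean graph). Each result is the growth percentage of treated cells relative to untreated control cells.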

SNB-19 = experiment: Antiproliferative activity against human SNB19 cells assessed as cell growth at 10 uM; type: functional; settings: read-out: Activity; in short: as §1
HOP-62 = experiment: Antiproliferative activity against human HOP62 cells assessed as cell growth at 10 uM; type: functional; settings: read-out: Activity; in short: as §1
MCF7 = experiment: Antiproliferative activity against human MCF7 cells assessed as cell growth at 10 uM; type: functional; settings: read-out: Activity; in short: as §1
HL-60(TB) = experiment: Antiproliferative activity against human HL-60(TB) cells assessed as cell growth at 10 uM; type: functional; settings: read-out: Activity
In short: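 NCI Developmental Therapeutics Program 60-cell-line one-dose screen at 10^-5 M. Readout is growth percentage of treated cells relative to untreated control cells.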

OVCAR-3 = experiment: Antiproliferative activity against human OVCAR-3 cells assessed as cell growth at 10 uM; type: functional; settings: read-out: Activity; in short: as §1
OVCAR-5 = experiment: Antiproliferative activity against human OVCAR5 cells assessed as cell growth at 10 uM; type: functional; settings: read-out: Activity; in short: as §1
COLO 205 = experiment: Antiproliferative activity against human COLO205 cells assessed as cell growth at 10 uM; type: functional; settings: read-out: Activity; in short: as §1
HT-29 = experiment: Antiproliferative activity against human HT-29 cells assessed as cell growth at 10 uM; type: functional; settings: read-out: Activity; in short: as §1
T47D = experiment: Antiproliferative activity against human T47D cells assessed as cell growth at 10 uM; type: functional; settings: read-out: Activity; in short: as §2
Malme-3M = experiment: Antiproliferative activity against human MALME-3M cells assessed as cell growth at 10 uM; type: functional; settings: read-out: Activity; in short: as §1
[2] = Cytotoxicity against human H1299 cells at 10 uM after 48 hrs by MTT assay; type: functional; settings: NCI-H1299, 48 h
In short: (§3)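 H1299 non-small cell lung cancer cells were grown in RPMI 1640 with 10% FBS, penicillin and streptomycin at 37 °C under 5% CO2. About 2 × 10³ cells per well were seeded and left 24 h. Compounds were dissolved fresh in DMSO, diluted into complete medium and applied for 48 h. MTT was then added for 4 h at 37 °C, followed by lysis buffer (20% SDS, 50% DMF) for 16 h, and absorbance was read at 550 nm.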

NCI/ADR-RES = experiment: Antiproliferative activity against human NCI/ADR-RES cells assessed as cell growth at 10 uM; type: functional; settings: read-out: Activity; in short: as §1
[3] = Cytotoxicity against human H1299 cells at 1 uM after 48 hrs by MTT assay; type: functional; settings: NCI-H1299, 48 h; in short: as §3
[4] = Antiproliferative activity against human Hs 578T cells assessed as cell growth at 10 uM; type: functional; settings: read-out: Activity; in short: as §1
A498 = experiment: Antiproliferative activity against human A498 cells assessed as cell growth at 10 uM; type: functional; settings: read-out: Activity; in short: as §1
786-0 = experiment: Antiproliferative activity against human 786-0 cells assessed as cell growth at 10 uM; type: functional; settings: read-out: Activity; in short: as §1
NCI-H23 = experiment: Antiproliferative activity against human NCI-H23 cells assessed as cell growth at 10 uM; type: functional; settings: read-out: Activity; in short: as §1
SK-MEL-2 = experiment: Antiproliferative activity against human SK-MEL-2 cells assessed as cell growth at 10 uM; type: functional; settings: read-out: Activity; in short: as §1
[5] = biological target: Telomerase reverse transcriptase (Homo sapiens) (UniProt O14746); experiment: Inhibition of TERT in human H1299 cells assessed as residual transcriptional activity at 100 uM after 24 hrs by SEAP reporter gene assay; values are per cent of control
CCRF-CEM = experiment: Antiproliferative activity against human CCRF-CEM cells assessed as cell growth at 10 uM; type: functional; settings: read-out: Activity; in short: as §1
NCI-H226 = experiment: Antiproliferative activity against human NCI-H226 cells assessed as cell growth at 10 uM; type: functional; settings: read-out: Activity; in short: as §1
K562 = experiment: Antiproliferative activity against human K562 cells assessed as cell growth at 10 uM; type: functional; settings: read-out: Activity; in short: as §1
A549 = experiment: Antiproliferative activity against human A549 cells assessed as cell growth at 10 uM; type: functional; settings: read-out: Activity; in short: as §1
SR = experiment: Antiproliferative activity against human SR cells assessed as cell growth at 10 uM; type: functional; settings: read-out: Activity; in short: as §2
SK-MEL-5 = experiment: Antiproliferative activity against human SK-MEL-5 cells assessed as cell growth at 10 uM; type: functional; settings: read-out: Activity; in short: as §1
[6] = Cytotoxicity against human H1299 cells at 100 uM after 48 hrs by MTT assay; type: functional; settings: NCI-H1299, 48 h; in short: as §3
[7] = Antiproliferative activity against human RPMI8266 cells assessed as cell growth at 10 uM; type: functional; settings: read-out: Activity; in short: as §1
M14 = experiment: Antiproliferative activity against human M14 cells assessed as cell growth at 10 uM; type: functional; settings: read-out: Activity; in short: as §1
NCI-H460 = experiment: Antiproliferative activity against human NCI-H460 cells assessed as cell growth at 10 uM; type: functional; settings: read-out: Activity; in short: as §1
SK-OV-3 = experiment: Antiproliferative activity against human SKOV3 cells assessed as cell growth at 10 uM; type: functional; settings: read-out: Activity; in short: as §1
SF-295 = experiment: Antiproliferative activity against human SF295 cells assessed as cell growth at 10 uM; type: functional; settings: read-out: Activity; in short: as §1
TK-10 = experiment: Antiproliferative activity against human TK10 cells assessed as cell growth at 10 uM; type: functional; settings: read-out: Activity; in short: as §2
HCC 2998 = experiment: Antiproliferative activity against human HCC2998 cells assessed as cell growth at 10 uM; type: functional; settings: read-out: Activity; in short: as §1
[8] = biological target: Telomerase reverse transcriptase (Homo sapiens) (UniProt O14746); experiment: Inhibition of TERT in human H1299 cells assessed as residual transcriptional activity at 1 uM after 24 hrs by SEAP reporter gene assay; values are per cent of control
SN12C = experiment: Antiproliferative activity against human SN12C cells assessed as cell growth at 10 uM; type: functional; settings: read-out: Activity; in short: as §1
EKVX = experiment: Antiproliferative activity against human EKVX cells assessed as cell growth at 10 uM; type: functional; settings: read-out: Activity; in short: as §1
DU-145 = experiment: Antiproliferative activity against human DU145 cells assessed as cell growth at 10 uM; type: functional; settings: read-out: Activity; in short: as §1
SK-MEL-28 = experiment: Antiproliferative activity against human SK-MEL-28 cells assessed as cell growth at 10 uM; type: functional; settings: read-out: Activity; in short: as §1
UACC-257 = experiment: Antiproliferative activity against human UACC257 cells assessed as cell growth at 10 uM; type: functional; settings: read-out: Activity; in short: as §2
PC-3 = experiment: Antiproliferative activity against human PC3 cells assessed as cell growth at 10 uM; type: functional; settings: read-out: Activity; in short: as §1
HOP-92 = experiment: Antiproliferative activity against human HOP92 cells assessed as cell growth at 10 uM; type: functional; settings: read-out: Activity; in short: as §1

O=C1c2ccccc2C(=O)c2c1ccc1nsnc21
growth at 10 µM (NCI-H322M): 126% | growth at 10 µM (OVCAR-8): -10.1% | inhibition [1]: inactive | growth at 10 µM (U-251): -89.3% | growth at 10 µM (SNB-19): 79% | growth at 10 µM (HOP-62): -100% | growth at 10 µM (MCF7): -50.7% | growth at 10 µM (HL-60(TB)): -21.8% | growth at 10 µM (OVCAR-3): -15.5% | growth at 10 µM (OVCAR-5): -20.1% | growth at 10 µM (COLO 205): 112% | growth at 10 µM (HT-29): 117% | growth at 10 µM (T47D): -45.5% | growth at 10 µM (Malme-3M): -71.5% | viability at 10 µM [2]: 16% | growth at 10 µM (NCI/ADR-RES): -2.53% | viability at 1 µM [3]: 40% | growth at 10 µM [4]: -7.4% | growth at 10 µM (A498): 130% | growth at 10 µM (786-0): -26% | growth at 10 µM (NCI-H23): 16.1% | growth at 10 µM (SK-MEL-2): -73.2% | residual activity [5]: 9% | growth at 10 µM (CCRF-CEM): -30.8% | growth at 10 µM (NCI-H226): 97.8% | growth at 10 µM (K562): 49.6% | growth at 10 µM (A549): 104% | growth at 10 µM (SR): 4.96% | growth at 10 µM (SK-MEL-5): 8.52% | viability at 100 µM [6]: 17% | growth at 10 µM [7]: -28% | growth at 10 µM (M14): 74.5% | growth at 10 µM (NCI-H460): 77.4% | growth at 10 µM (SK-OV-3): 101% | growth at 10 µM (SF-295): 126% | growth at 10 µM (TK-10): 97% | growth at 10 µM (HCC 2998): -0.74% | residual activity [8]: 89% | growth at 10 µM (SN12C): -73.3% | growth at 10 µM (EKVX): 103% | growth at 10 µM (DU-145): 40.8% | growth at 10 µM (SK-MEL-28): 15.5% | growth at 10 µM (UACC-257): -83.1%

N#Cc1ccc(-c2nc3ccc4c(c3[nH]2)C(=O)c2ccccc2C4=O)cc1
growth at 10 µM (NCI-H322M): 127% | growth at 10 µM (OVCAR-8): 98.9% | inhibition [1]: inactive | growth at 10 µM (U-251): 112% | growth at 10 µM (SNB-19): 97.8% | growth at 10 µM (MCF7): 62.7% | growth at 10 µM (HL-60(TB)): 145% | growth at 10 µM (OVCAR-3): 111% | growth at 10 µM (OVCAR-5): 98.1% | growth at 10 µM (COLO 205): 113% | growth at 10 µM (HT-29): 86.4% | growth at 10 µM (T47D): 85.1% | growth at 10 µM (Malme-3M): 201% | growth at 10 µM (PC-3): 109% | viability at 10 µM [2]: 77% | growth at 10 µM (NCI/ADR-RES): 102% | viability at 1 µM [3]: 80% | growth at 10 µM [4]: 102% | growth at 10 µM (A498): 96.2% | growth at 10 µM (786-0): 124% | growth at 10 µM (HOP-92): 56.2% | growth at 10 µM (NCI-H23): 90.9% | growth at 10 µM (SK-MEL-2): 22.5% | residual activity [5]: 30% | growth at 10 µM (CCRF-CEM): 117% | growth at 10 µM (NCI-H226): 103% | growth at 10 µM (K562): 54.9% | growth at 10 µM (A549): 106% | growth at 10 µM (SR): 84.1% | growth at 10 µM (SK-MEL-5): 103% | viability at 100 µM [6]: 19% | growth at 10 µM [7]: 114% | growth at 10 µM (M14): 243% | growth at 10 µM (NCI-H460): 105% | growth at 10 µM (SK-OV-3): 104% | growth at 10 µM (SF-295): 120% | growth at 10 µM (TK-10): 180% | growth at 10 µM (HCC 2998): 74.7% | residual activity [8]: 91% | growth at 10 µM (SN12C): 105% | growth at 10 µM (EKVX): 99.8% | growth at 10 µM (DU-145): 97.7% | growth at 10 µM (SK-MEL-28): 115% | growth at 10 µM (UACC-257): 105%
